Assay: Toxicity liver stage against HepG2, at 10uM
Type: cell-based
Parameters: test concentration 10 uM, cell line HepG2-A16-CD81EGFP
Details: human, HepG2-A16-CD81EGFP cells; read-out: INHIBITION
Procedure, shortened: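 Uninfected HepG2-A16-CD81EGFP cells, 3 × 10^3 per well, 1536-well, plated on prespotted compound at 10 μM final, parasite-free screening media added to match infected plates; puromycin 10 μM positive, DMSO 0.5% negative; run in parallel with 48 h PbLuc assay at 37 °C, 5% CO2; viability by CellTiter-Glo luminescence, normalized to controls.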

SMILES | cytotoxicity at 10 µM [%]
COCCn1ccc2ccc(C(=O)N3CCN(C(C)=O)CC3)cc21 | -8.6
O=C1CC(NS(=O)(=O)c2cccc(F)c2)CN1 (stereo not given) | -5.89
CCOC(=O)C1CN(S(C)(=O)=O)Cc2ncn(CC)c21 (stereo not given) | 6.74
Cc1noc([C@]23COC[C@H]2CN(S(C)(=O)=O)C3)n1 | 10.4
Cc1cncc(C(=O)N2CCc3ncc(Cn4cccn4)n3CC2)c1 | 14.3
O=C(NC1CC1)N1CCOCC2(C1)CN(c1ccccc1)C(=O)CO2 (stereo not given) | -1.37
NC(=O)C1CCN(C(=O)CCn2ccc3ccc(Br)cc32)CC1 | -5.85
CCc1ccccc1NC(=O)N1CCn2cnc(COC)c2C1 | -11.8
CCC(=O)N1CCCCC1c1nc(O)c2c(n1)CN(S(C)(=O)=O)CC2 (stereo not given) | 5
CC1(Cc2ccc(F)cc2)Cc2cc(C(=O)NCCO)ccc2O1 (stereo not given) | -2.89
Cc1ccc2c(c1)c(C)cc(=O)n2CC(=O)O | 3.1
CN1C(=O)CO[C@H]2CCN(C(=O)Cc3ccc4c(c3)CCCC4)CC[C@@H]21 | 4.45
CC(C)c1ncc(CN2CCC(c3n[nH]cc3C(=O)N(C)C)C2)cn1 (stereo not given) | 2.27
CC(=O)N1CCOC(c2cncc(CCC(N)=O)n2)C1 (stereo not given) | -2.74
c1ccc(CN2CCN(Cc3cnc(C4CCCCO4)nc3)CC2)cc1 (stereo not given) | -1.71
CC(NC(=O)c1cc(C(C)C)[nH]n1)C(=O)Nc1ccccc1 (stereo not given) | 10.8
N#Cc1ccc(F)c(CNc2ccc(F)cc2OCCO)c1 | -1.98
Cc1cccc(CS(=O)(=O)Cc2ccn(C)c(=O)c2)c1 | 2.29
CCS(=O)(=O)NC1CCCN(c2cc(C)ccc2F)C1=O (stereo not given) | 3.07
CCC1CCCCN1S(=O)(=O)c1c(C)noc1C (stereo not given) | -9.35
CC(=O)NCc1ccc(S(=O)(=O)NC(=O)c2ccc3c(c2)COC3)s1 | -1.8
COc1ccc(CCNc2cc(-c3nc(C)no3)ccn2)cc1OC | 3.39
CCC(C)C(=O)N(CC(=O)OC)c1cccc(C)n1 (stereo not given) | -4.31
CC(Cn1cccn1)NC(=O)CCc1nc(C(C)(C)C)no1 (stereo not given) | 14.5
O=C(COc1ccc2c(c1)OCC2O)NCc1ccco1 (stereo not given) | 0.878
CC(C)CN(c1cn[nH]c1)S(=O)(=O)c1cccc(C#N)c1 | 8.75
CC(Oc1cccc(Cl)c1)C(=O)Nc1cnn(CC(=O)NC2CC2)c1 (stereo not given) | 1.73
CCCN(CC1COc2ccccc2O1)C(=O)c1ncoc1CC (stereo not given) | -42.2

SMILES | cytotoxicity at 10 µM [%]
CC(CO)NC(=O)Nc1ccc(Cl)cc1OCC(F)(F)F (stereo not given) | 5.32
COc1ccc(OC)c(CNCc2c(C)nc3sc(C)cn23)c1 | 7.06
COC(=O)C(C)CN(Cc1ccccc1)C(=O)CN1CCCNC1=O (stereo not given) | 0.124
COc1ccccc1N1CCCC(NC(=O)Nc2cccnc2)C1 (stereo not given) | 9.86
CCOCCc1nc(-c2cnn3c(C)cc(C)nc23)no1 | 3.53
CNC(=O)NC(=O)CNc1cc(C(=O)OC)cc(C(F)(F)F)c1 | -0.0264
CC(SCC(=O)NCCC#N)c1ccc(Cl)cc1 (stereo not given) | 10.6
O=C1CC(N(C(=O)c2ccc(Oc3ccccc3)cc2)C2CC2)C(=O)N1 (stereo not given) | -2.94
COc1ccc(Cl)cc1NC(=O)CCNc1ccc(C#N)cn1 | 2.59
COc1c(CNCc2ccccc2CN2CCOCC2)c(C)nn1C | -0.686
COCCN(CCC#N)S(=O)(=O)c1ccc(F)cc1F | -3.54
Cn1nnc(C2(NC(=O)c3ccccc3)CCCC2)n1 | -10.5
Cc1cc(C(=O)N(CCN(C)C)Cc2ccc(Cl)cc2)no1 | 0.242
CCNC(=O)NC(=O)CN1CCCC1c1nc(C2CCCCC2)co1 (stereo not given) | 8.08
COc1cc(C(=O)N(C)Cc2nccn2CC(F)(F)F)ccc1C | -4.24
Cc1cc(C(=O)CN(Cc2cccnc2)CC2CCCO2)c(C)[nH]1 (stereo not given) | -1.26
CC(NCCN1CCN(C(=O)C2CCCC2)CC1)c1ccccn1 (stereo not given) | -2.17
O=C(NS(=O)(=O)c1ccc2c(c1)CCC2)C1COCCO1 (stereo not given) | 10.4
O=C(Nc1cc(C2CCOCC2)[nH]n1)c1cc[nH]n1 | -3.43
N#Cc1ccsc1C(=O)N1CCCCC1Cn1cccn1 (stereo not given) | 3.36
CCC1c2ccccc2CCN1C(=O)c1ccnc(C(=O)OC)c1 (stereo not given) | -2.72
O=C(Cn1cncn1)NCC1(O)CCCc2ccccc21 (stereo not given) | -54.8
O=C1N(CC2CC2)C(c2c[nH]nc2-c2cccnc2)NC12CCCC2 (stereo not given) | -2.16
Cc1nc(CNC(=O)CCN2CCN(c3ccccc3)CC2)oc1C | -4.04
CCNC(=O)N(Cc1ccoc1)C1CCCCC1 | -0.986
COc1ncccc1CNC(=O)C1CC(=O)N(C)C1 (stereo not given) | -14.6
CC(C)(C)NC(=O)NC(=O)CNc1c(F)cccc1N1CCCC1 | 12.2
